Measurements as given in ChEMBL document CHEMBL1153046, “Synthesis and antitumor activity of substituted triazolo[4,3-a]pyrimidin-6-sulfonamide with an incorporated thiazolidinone moiety” (2009).

Assays:
Format in all cases: functional
TK-10 = experiment: Growth inhibition of human TK10 cells after 48 hrs by sulforhodamine B assay; conditions: TK-10, 48 h
How it was run: (§1)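 NCI 60-cell-line panel (nine cancer types), with cells grown in RPMI1640 plus 5% fetal calf serum and 2 mM L-glutamine. Cells are seeded at a density that depends on the line and preincubated 24 h. Compounds are then applied at a minimum of five 10-fold dilutions over a 5-log range with 48 h continuous exposure. Viability is read by SRB protein assay, and GI50 is derived from dose-response curves in units of 10^-5 M.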

SW-620 = experiment: Growth inhibition of human SW620 cells after 48 hrs by sulforhodamine B assay; conditions: SW-620, 48 h; how it was run: as §1
BT-549 = experiment: Growth inhibition of human BT549 cells after 48 hrs by sulforhodamine B assay; conditions: BT-549, 48 h
How it was run: (§2)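 NCI 60-cell-line panel. Cells are grown in RPMI1640 with 5% fetal calf serum and 2 mM L-glutamine, seeded at a density set by growth characteristics, and preincubated 24 h. Compound is tested at a minimum of five concentrations at 10-fold dilution, with 48 h continuous exposure. Viability is read by sulforhodamine B protein assay. GI50, TGI and LC50 come from dose-response curves.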

SF-539 = experiment: Growth inhibition of human SF539 cells after 48 hrs by sulforhodamine B assay; conditions: SF-539, 48 h; how it was run: as §2
HCT-15 = experiment: Growth inhibition of human HCT15 cells after 48 hrs by sulforhodamine B assay; conditions: HCT-15, 48 h; how it was run: as §2
CCRF-CEM = experiment: Growth inhibition of human CCRF-CEM cells after 48 hrs by sulforhodamine B assay; how it was run: as §2
A498 = experiment: Growth inhibition of human A498 cells after 48 hrs by sulforhodamine B assay; conditions: A498, 48 h; how it was run: as §2
HOP-62 = experiment: Growth inhibition of human HOP62 cells after 48 hrs by sulforhodamine B assay; conditions: HOP-62, 48 h; how it was run: as §2
HCC 2998 = experiment: Growth inhibition of human HCC2998 cells after 48 hrs by sulforhodamine B assay; conditions: HCC 2998, 48 h; how it was run: as §2
OVCAR-3 = experiment: Growth inhibition of human OVCAR-3 cells after 48 hrs by sulforhodamine B assay; conditions: OVCAR-3, 48 h; how it was run: as §2
[1] = Growth inhibition of human […] cells after 48 hrs by sulforhodamine B assay; conditions: for CC50: read-out: LC50 (the source's name); how it was run: as §2
MOLT-4 = experiment: Growth inhibition of human MOLT4 cells after 48 hrs by sulforhodamine B assay; conditions: MOLT-4, 48 h; for CC50: read-out: LC50 (the source's name); how it was run: as §2
HL-60(TB) = experiment: Growth inhibition of human HL-60(TB) cells after 48 hrs by sulforhodamine B assay; conditions: HL-60, 48 h
How it was run: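 NCI 60-cell-line panel. Cells were grown in RPMI1640 with 5% fetal calf serum and 2 mM L-glutamine, seeded at a density suited to each line, and preincubated 24 h. Compounds were tested at a minimum of five concentrations at 10-fold dilutions over a 5-log range, with 48 h continuous exposure. Growth was read by sulforhodamine B protein staining, and GI50 was taken from dose-response curves.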

UACC-257 = experiment: Growth inhibition of human UACC257 cells after 48 hrs by sulforhodamine B assay; conditions: UACC-257, 48 h; how it was run: as §1
K562 = experiment: Growth inhibition of human K562 cells after 48 hrs by sulforhodamine B assay; conditions: K562, 48 h; how it was run: as §2
NCI-H522 = experiment: Growth inhibition of human NCI-H522 cells after 48 hrs by sulforhodamine B assay; conditions: NCI-H522, 48 h; how it was run: as §2
SNB-75 = experiment: Growth inhibition of human SNB75 cells after 48 hrs by sulforhodamine B assay; conditions: SNB-75, 48 h; how it was run: as §1
COLO 205 = experiment: Growth inhibition of human COLO205 cells after 48 hrs by sulforhodamine B assay; conditions: COLO 205, 48 h; how it was run: as §2
HT-29 = experiment: Growth inhibition of human HT-29 cells after 48 hrs by sulforhodamine B assay; conditions: HT-29, 48 h; how it was run: as §2
[2] = Growth inhibition of human Hs 578T cells after 48 hrs by sulforhodamine B assay; how it was run: as §2
SF-295 = experiment: Growth inhibition of human SF295 cells after 48 hrs by sulforhodamine B assay; conditions: SF-295, 48 h; how it was run: as §2
OVCAR-8 = experiment: Growth inhibition of human OVCAR8 cells after 48 hrs by sulforhodamine B assay; conditions: OVCAR-8, 48 h; how it was run: as §2
MCF7 [3] = experiment: Growth inhibition of human MCF7 cells after 48 hrs by sulforhodamine B assay; conditions: MCF7, 48 h; how it was run: as §2
NCI-H460 = experiment: Growth inhibition of human NCI-H460 cells after 48 hrs by sulforhodamine B assay; conditions: NCI-H460, 48 h; how it was run: as §2
MCF7 [4] = experiment: Antiproliferative activity against human MCF7 cells assessed as cell growth at 100 uM after 48 hrs by alamar blue assay; conditions: MCF7, 48 h, read-out: Activity
How it was run: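 NCI three-cell-line primary screen. Cells are seeded and preincubated in microtiter plates. Compound is added at a single 10^-4 M concentration and cultures are incubated 48 h. The end-point is read with alamar blue. Results are given as percent growth relative to untreated control cells.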

OVCAR-5 = experiment: Growth inhibition of human OVCAR5 cells after 48 hrs by sulforhodamine B assay; conditions: OVCAR-5, 48 h; how it was run: as §2
SR = experiment: Growth inhibition of human SR cells after 48 hrs by sulforhodamine B assay; how it was run: as §1
NCI/ADR-RES = experiment: Growth inhibition of human NCI/ADR-RES cells after 48 hrs by sulforhodamine B assay; how it was run: as §2
M14 = experiment: Growth inhibition of human M14 cells after 48 hrs by sulforhodamine B assay; conditions: M14, 48 h; how it was run: as §2
T47D = experiment: Growth inhibition of human T47D cells after 48 hrs by sulforhodamine B assay; how it was run: as §1

COc1ccc(/C=N/c2nc3[nH]nc(C)n3c(=O)c2S(=O)(=O)NN2C(=O)C(CN3CCOCC3)SC2c2ccc(OC)cc2)cc1 (centres undefined)
GI50 (TK-10): 40.1 µM
LC50 (TK-10): > 100 µM
TGI (TK-10): > 100 µM
GI50 (SW-620): 47.1 µM
GI50 (BT-549): > 100 µM
TGI (BT-549): > 100 µM
GI50 (SF-539): 75.1 µM
LC50 (SF-539): > 100 µM
TGI (SF-539): > 100 µM
GI50 (HCT-15): 26.7 µM
TGI (HCT-15): > 100 µM
GI50 (CCRF-CEM): 25.8 µM
TGI (CCRF-CEM): 78.9 µM
GI50 (A498): 25.5 µM
LC50 (concentration giving 50% net cell kill) (A498): > 100 µM
TGI (A498): 69.2 µM
GI50 (HOP-62): 86.6 µM
LC50 (HOP-62): > 100 µM
TGI (HOP-62): > 100 µM
GI50 (HCC 2998): 22 µM
LC50 (HCC 2998): > 100 µM
TGI (HCC 2998): > 100 µM
GI50 (OVCAR-3): 22.5 µM
LC50 (concentration killing 50% of cells) (OVCAR-3): > 100 µM
TGI (OVCAR-3): 60.5 µM
GI50 [1]: 16.4 µM
TGI [1]: 44.3 µM
CC50 [1]: > 100 µM
GI50 (MOLT-4): 13.6 µM
TGI (MOLT-4): 34.4 µM
CC50 (MOLT-4): 86.8 µM
GI50 (HL-60(TB)): 9.8 µM
LC50 (HL-60(TB)): 74.3 µM
TGI (HL-60(TB)): 27.2 µM
GI50 (UACC-257): 32.2 µM
LC50 (UACC-257): > 100 µM
TGI (UACC-257): > 100 µM
GI50 (K562): 13 µM
LC50 (K562): 80.5 µM
TGI (K562): 32.3 µM
GI50 (NCI-H522): 32.5 µM
TGI (NCI-H522): > 100 µM
GI50 (SNB-75): 57.3 µM
TGI (SNB-75): > 100 µM
GI50 (COLO 205): 66.2 µM
TGI (COLO 205): > 100 µM
GI50 (HT-29): 26.7 µM
GI50 [2]: 41.1 µM
LC50 (concentration killing 50% of cells) [2]: > 100 µM
TGI [2]: > 100 µM
GI50 (SF-295): 33.2 µM
LC50 (concentration killing 50% of cells) (SF-295): > 100 µM
TGI (SF-295): > 100 µM
GI50 (OVCAR-8): 31.4 µM
TGI (OVCAR-8): > 100 µM
GI50 (MCF7 [3]): 77.3 µM
TGI (MCF7 [3]): > 100 µM
GI50 (NCI-H460): 87.7 µM
TGI (NCI-H460): > 100 µM
growth at 100 µM (MCF7 [4]): 64%
GI50 (OVCAR-5): > 100 µM
LC50 (concentration causing 50% net cell kill) (OVCAR-5): > 100 µM
TGI (OVCAR-5): > 100 µM
GI50 (SR): 11.7 µM
LC50 (concentration killing 50% of cells) (SR): 71.5 µM
TGI (SR): 28.9 µM
GI50 (NCI/ADR-RES): 43.1 µM
TGI (NCI/ADR-RES): > 100 µM
GI50 (M14): 67.4 µM
LC50 (concentration killing 50% of cells) (M14): > 100 µM
TGI (M14): > 100 µM
GI50 (T47D): > 100 µM
TGI (T47D): > 100 µM

COc1ccc(/C=N/c2nc3[nH]nc(C)n3c(=O)c2S(=O)(=O)NN2C(=O)C(CN3CCN(C)CC3)SC2c2ccc(OC)cc2)cc1 (centres undefined)
GI50 (TK-10): 19.4 µM
LC50 (TK-10): 82.1 µM
TGI (TK-10): 39.9 µM
GI50 (SW-620): 30.4 µM
GI50 (BT-549): 19.1 µM
TGI (BT-549): 46.3 µM
GI50 (SF-539): 6.5 µM
LC50 (SF-539): 61.2 µM
TGI (SF-539): 21.8 µM
GI50 (HCT-15): 17.2 µM
TGI (HCT-15): 70.8 µM
GI50 (CCRF-CEM): 17.2 µM
TGI (CCRF-CEM): 49.2 µM
GI50 (A498): 12.9 µM
LC50 (concentration giving 50% net cell kill) (A498): 60.9 µM
TGI (A498): 28.1 µM
GI50 (HOP-62): 20.2 µM
LC50 (HOP-62): 82.6 µM
TGI (HOP-62): 40.9 µM
GI50 (HCC 2998): 8.59 µM
LC50 (HCC 2998): 71.9 µM
TGI (HCC 2998): 22.5 µM
GI50 (OVCAR-3): 21.5 µM
LC50 (concentration killing 50% of cells) (OVCAR-3): 75.3 µM
TGI (OVCAR-3): 40.2 µM
GI50 [1]: 14.1 µM
TGI [1]: 39 µM
CC50 [1]: > 100 µM
GI50 (MOLT-4): 17.8 µM
TGI (MOLT-4): 58.9 µM
CC50 (MOLT-4): > 100 µM
GI50 (HL-60(TB)): 28.2 µM
LC50 (HL-60(TB)): > 100 µM
TGI (HL-60(TB)): 86.8 µM
GI50 (UACC-257): 21.6 µM
LC50 (UACC-257): 92.3 µM
TGI (UACC-257): 44.7 µM
GI50 (K562): 13 µM
LC50 (K562): 63.3 µM
TGI (K562): 28.7 µM
GI50 (NCI-H522): 21.9 µM
TGI (NCI-H522): 47.7 µM
GI50 (SNB-75): 23.6 µM
TGI (SNB-75): 51.8 µM
GI50 (HT-29): 34.7 µM
GI50 [2]: 13 µM
LC50 (concentration killing 50% of cells) [2]: 88.7 µM
TGI [2]: 34 µM
GI50 (SF-295): 16.8 µM
LC50 (concentration killing 50% of cells) (SF-295): 76.8 µM
TGI (SF-295): 35.9 µM
GI50 (OVCAR-8): 7.82 µM
TGI (OVCAR-8): 47.2 µM
GI50 (MCF7 [3]): 15.3 µM
TGI (MCF7 [3]): 47.8 µM
GI50 (NCI-H460): 16.4 µM
TGI (NCI-H460): 46.7 µM
growth at 100 µM (MCF7 [4]): 9%
GI50 (OVCAR-5): 24.3 µM
LC50 (concentration causing 50% net cell kill) (OVCAR-5): 90.7 µM
TGI (OVCAR-5): 47 µM
GI50 (SR): 7.72 µM
LC50 (concentration killing 50% of cells) (SR): 84.9 µM
TGI (SR): 27.5 µM
GI50 (NCI/ADR-RES): 14.1 µM
TGI (NCI/ADR-RES): 40.2 µM
GI50 (M14): 17 µM
LC50 (concentration killing 50% of cells) (M14): 78 µM
TGI (M14): 36.5 µM
GI50 (T47D): 31.2 µM
TGI (T47D): 89.4 µM
